Measurements from different studies.
Lines come from different studies, so protocols differ.
Target: Myosin light chain kinase family member 4 (MYLK4, Homo sapiens, UniProt Q86YV6)
Sequence (Q86YV6 1-388, as in one of the studies): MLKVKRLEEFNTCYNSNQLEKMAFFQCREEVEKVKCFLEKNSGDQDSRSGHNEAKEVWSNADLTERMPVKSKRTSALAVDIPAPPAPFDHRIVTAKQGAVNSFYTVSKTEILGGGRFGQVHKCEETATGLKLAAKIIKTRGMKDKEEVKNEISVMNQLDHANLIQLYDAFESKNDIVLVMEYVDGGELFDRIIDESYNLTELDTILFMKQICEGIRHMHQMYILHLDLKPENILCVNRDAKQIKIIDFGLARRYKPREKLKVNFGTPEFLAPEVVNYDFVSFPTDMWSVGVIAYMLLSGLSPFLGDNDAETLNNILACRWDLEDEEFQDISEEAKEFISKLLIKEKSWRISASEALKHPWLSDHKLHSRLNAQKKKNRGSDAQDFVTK

SMILES	effect on	mode	technique	tested at	endpoint	value
Nc1ncnc2occ(-c3ccc(NC(=O)Nc4cc(C(F)(F)F)ccc4F)cc3)c12	enzyme activity	inhibitor	–	20 µM	remaining activity	48%
Nc1c(C(=O)NCc2ccc(C(=O)NCCCC3CCCCC3)cc2)cnn1-c1ccccc1	cell-free assay	–	competition with immobilised ligand	0.1 µM	remaining binding	100%
O=C(Nc1cnn(-c2csc(C(=O)NC3COC3)c2)c1)Nc1c(F)cccc1Cl	enzyme activity	inhibitor	–	5 µM	remaining activity	91.7%
CCCOc1ccc([C@@H]2[C@@H](C(=O)O)[C@H](c3ccc4c(c3)OCO4)CN2CC(=O)Nc2c(CC)cccc2CC)cc1	cell-free assay	–	competition with immobilised ligand	1 µM	remaining binding	100%
Fc1cccc(-n2cnc3c(NCc4nc5c(F)c(F)ccc5[nH]4)nc(N4CCOCC4)nc32)c1	binding	–	competition with immobilised ligand	10 µM	binding vs control	2.1%
Cc1ccc(C(=O)Nc2ccc(CN3CCN(C)CC3)c(C(F)(F)F)c2)cc1C#Cc1cnc2cccnn12	enzyme activity	inhibitor	–	23.5 nM	remaining activity	92%
O=[N+]([O-])c1cccc2[nH]c(CNc3nc(N4CCOCC4)nc4c3ncn4-c3ccsc3)nc12	binding	–	competition with immobilised ligand	10 µM	binding vs control	2.6%
O=C(Nc1cnn(-c2csc(C(=O)NC3COC3)c2)c1)Nc1ccccc1Cl	enzyme activity	inhibitor	–	5 µM	remaining activity	85.2%
